Measurements published in ChEMBL document CHEMBL1156295, “In vitro and in vivo photocytotoxicity of boron dipyrromethene derivatives for photodynamic therapy” (J Med Chem, 2010).
Active and inactive are the calls of the source. The calls are words filed in the database; no cut-off is given here.

Tests used:
Gallus gallus = species: Gallus gallus; test: Antiangiogenic activity against chicken chorioallantoic membrane in dark assessed as induction of vascular occlusion at 3.5 to 7 nmol/embryo; format: functional, tissue-based
In short: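 Fertilized chicken eggs incubated at 37 °C, 65% humidity. On EDD-9, single iv bolus into the main CAM vessel in cremophor EL 5%, EtOH 5% in saline. One minute later, a 0.02 cm2 site with 5–100 μm vessels irradiated at 510–560 nm, 40 mW/cm2 (or left dark). After 24 h, FITC-dextran/Indian ink angiography and damage scoring per Lange et al.; at least 10 embryos, mean ± SEM.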

[1] = Cellular uptake in human HSC2 cells assessed as intracellular localization in to cytoplasmic membrane at 100 nM by spinning disk confocal microscopy; format: ADME, cell-based; conditions: hsc-2, 0.1 µM
In short: (§1)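 HSC-2 cells grown on glass coverslips, co-incubated at room temperature for 15–30 min with compound plus probe: ER-Tracker 100 nM, LysoTracker 500 nM or Rh123 100 nM. Rinsed in PBS. XY sections at 0.2 μm imaged; excitation 330–385 nm for ER/Lyso probes, 460–490 nm for Rh123, 520–550 nm for photosensitizer.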

HL-60 [2] = test: Phototoxicity against human HL60 cells irradiated with 4.1 J/cm^2 broad spectrum light treated 2 hrs before irradiation measured after 24 hrs by MTT assay; format: functional, cell-based; conditions: HL-60, light or radiation study
In short: (§2)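 HL60 at 15000 cells/well; HSC-2 and HK1 at 3000 cells/well, adhered overnight; phenol-red-free medium with 10% FBS. Compound tested at 0.001–100.0 μM from DMSO stock; controls 0.01% DMSO. After 2 h, irradiated with broad-spectrum light at 6.8 mW/cm2, or dark. After 24 h, MTT 4 h at 37 °C, formazan in DMSO, A570. Three determinations, mean ± SD.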

HL-60 [3] = test: Cytotoxicity against human HL60 cells after 24 hrs by MTT assay; format: functional, cell-based; conditions: HL-60, 24 h; in short: as §2
[4] = Cellular uptake in human HSC2 cells assessed as intracellular localization in to endoplasmic reticulum labeled with ER-tracker blue-white DPX dye at 100 nM by spinning disk confocal microscopy; format: ADME, cell-based; conditions: hsc-2, 0.1 µM; in short: as §1
HSC-2 [5] = test: Cell cycle arrest in human HSC2 cells irradiated with 4.1 J/cm^2 broad spectrum light assessed as accumulation at G2/M phase at 0.25 uM after 2 hrs by flow cytometry relative to control; format: functional
In short: (§3)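 HSC-2 cells given compound for 2 h, then irradiated with broad-spectrum light (or kept dark). Floating plus trypsinized adherent cells collected at set times after irradiation. Fixed in 70% ice-cold ethanol overnight at 4 °C, then stained 30 min with 20 μg/mL RNase A and 1 μM SYTOX Green. 1 × 10^4 cells read by flow cytometry (488 nm laser, FL1 530/30).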

HSC-2 [6] = test: Cell cycle arrest in human HSC2 cells irradiated with 4.1 J/cm^2 broad spectrum light assessed as accumulation at G2/M phase at 0.25 uM after 4 hrs by flow cytometry relative to control; format: functional; in short: as §3
HSC-2 [7] = test: Cell cycle arrest in human HSC2 cells irradiated with 4.1 J/cm^2 broad spectrum light assessed as accumulation at G1 phase at 0.25 uM after 4 hrs by flow cytometry relative to control; format: functional; in short: as §3
HSC-2 [8] = test: Cell cycle arrest in human HSC2 cells in dark assessed as accumulation at G1 phase at 0.25 uM after 12 hrs by flow cytometry relative to control; format: functional; in short: as §3
HSC-2 [9] = test: Cell cycle arrest in human HSC2 cells irradiated with 4.1 J/cm^2 broad spectrum light assessed as accumulation at sub-G1 phase at 0.25 uM after 2 hrs by flow cytometry relative to control; format: functional; in short: as §3
HSC-2 [10] = test: Cell cycle arrest in human HSC2 cells irradiated with 4.1 J/cm^2 broad spectrum light assessed as accumulation at sub-G1 phase at 0.25 uM after 6 hrs by flow cytometry relative to control; format: functional; in short: as §3
HSC-2 [11] = test: Induction of apoptosis in human HSC2 cells irradiated with 4.1 J/cm^2 broad spectrum light assessed as viable cells at 0.5 uM after 12 hrs of irradiation by annexin V-FITC staining; format: functional; conditions: HSC-2, light or radiation study, read-out: Activity
In short: (§4)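 HSC-2 cells at 50% confluency in dishes, treated 2 h, then irradiated (4.1 J/cm2 broad spectrum) or kept dark. At intervals, floating and trypsinized cells pooled, washed in cold PBS, resuspended at 1 × 10^6 cells/mL in binding buffer. Stained 15 min in the dark at room temperature with annexin V-FITC and propidium iodide. 1 × 10^4 cells read by flow cytometry (FL1, FL3).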

HSC-2 [12] = test: Induction of apoptosis in human HSC2 cells irradiated with 4.1 J/cm^2 broad spectrum light assessed as apoptotic cells at 0.5 uM after 12 hrs of irradiation by annexin V-FITC staining; format: functional; in short: as §4
HSC-2 [13] = test: Induction of apoptosis in human HSC2 cells irradiated with 4.1 J/cm^2 broad spectrum light assessed as viable cells at 0.5 uM after 16 hrs of irradiation by annexin V-FITC staining; format: functional; conditions: HSC-2, light or radiation study, read-out: Activity; in short: as §4

CC1=C(I)C(C)=[N+]2C1=C(CCC(=O)O)c1c(C)c(I)c(C)n1[B-]2(F)F
Activity (Gallus gallus): inactive
Activity [1]: Not Active
IC50 (HL-60 [2]): 45 nM
IC50 (HL-60 [3]): > 100000 nM
Drug uptake [4]: Active
Activity (HSC-2 [5]): 39.8%
Activity (HSC-2 [6]): 48.4%
Activity (HSC-2 [7]): 33.8%
Activity (HSC-2 [8]): 55.2%
Activity (HSC-2 [9]): 3.7%
Activity (HSC-2 [10]): 3.9%
viability at 0.5 µM (HSC-2 [11]): 79.3%
Activity (HSC-2 [12]): 20.7%
viability at 0.5 µM (HSC-2 [13]): 52.6%
